Source: PubChem BioAssay (several laboratories)
An excerpt weighted towards active compounds, which were near 4.3% of everything screened.
TAAR1 antag – human TAAR1 antagonism; inhibition, % at 3 µM; Q96RJ0; CHO RD-HGA16 TAAR1, Fluo-8 calcium fluorescence, antagonist; 360,000 tested, 1.5% active;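 active means inhibition above a per-plate cutoff, the mean inhibition of test compounds on that plate plus 3 SD, cut at about 49% in these data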;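 further: 0% = DMSO plus EC80 beta-PEA response and 100% = DMSO alone without agonist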
Target sequence (Q96RJ0 whole entry, looked up): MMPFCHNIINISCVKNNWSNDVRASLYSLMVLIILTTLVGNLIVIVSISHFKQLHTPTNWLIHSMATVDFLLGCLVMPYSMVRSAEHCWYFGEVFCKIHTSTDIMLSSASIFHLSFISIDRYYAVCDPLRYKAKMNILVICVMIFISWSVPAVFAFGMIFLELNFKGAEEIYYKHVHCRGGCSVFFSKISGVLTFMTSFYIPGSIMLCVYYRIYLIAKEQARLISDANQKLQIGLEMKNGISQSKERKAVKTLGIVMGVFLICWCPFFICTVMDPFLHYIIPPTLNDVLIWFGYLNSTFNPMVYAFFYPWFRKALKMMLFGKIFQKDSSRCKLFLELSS
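Assay system: CHO-derived RD-HGA16 cells stably expressing human TAAR1 plus Gα16. Timing: 140 s kinetic read after compound, 140 s after agonist. Technique: kinetic Fluo-8 calcium fluorescence measurement. Measure: % inhibition of agonist calcium response.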
B2AR ag – agonists of human beta-2 adrenergic receptor inducing internalization; Am2.2-beta2AR cells, FAP receptor internalization, flow cytometry; 340,000 tested, 0.43% active; response, % (test concentration not listed); P07550;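 active means response above a set limit, near 3 SD of response in nonfluorescent compounds, cut at about 42% in these data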
TAAR1 ag – agonists of human TAAR1; CHO RD-HGA16 TAAR1, Fluo-8 calcium fluorescence; vehicle wells 0%, saturating PEA agonist 100%; 360,000 tested, 0.99% active; activation, % at 3 µM;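 active means activation above the mean activation of all test compounds in the run plus 3 SD, cut at about 38% in these data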
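test system = CHO RD-HGA16 cells carrying human TAAR1 plus Gα16 | schedule = 17-24 h seeding, 75 min 37 °C dye, 30 min RT | compound dosing = 3 µM single concentration | control set = DMSO and PEA EC100 | replicates = n 1 | signal = Fluo-8 fluorescence, 5 s baseline then 140 s kinetic read | measure = percent activation vs PEA EC100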
MC4R antagonist – human MC4R antagonism in cAMP assay; MC4R-expressing cells, MTII-stimulated cAMP, LANCE TR-FRET; inhibition, % at 6.5 µM; 360,000 tested, 0.48% active;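 active means inhibition above its plate's cutoff, the mean of tested wells on that plate plus 3 SD, cut at about 29% in these data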;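 further: 0% = Melanotan II alone and 100% = Melanotan II plus saturating MCL0020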
Target sequence (P32245 whole entry, looked up): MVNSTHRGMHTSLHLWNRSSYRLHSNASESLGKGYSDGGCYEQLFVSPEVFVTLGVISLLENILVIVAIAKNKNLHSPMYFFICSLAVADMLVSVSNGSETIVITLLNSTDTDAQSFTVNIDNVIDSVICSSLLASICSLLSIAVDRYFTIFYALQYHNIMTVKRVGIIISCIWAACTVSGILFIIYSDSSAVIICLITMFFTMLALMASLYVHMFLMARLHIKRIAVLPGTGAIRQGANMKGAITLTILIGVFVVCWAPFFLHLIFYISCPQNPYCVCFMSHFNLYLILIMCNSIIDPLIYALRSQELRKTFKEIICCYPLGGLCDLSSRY
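Assay system: U2OS-MC4R stable cell line; Also added: Melanotan II; Technique: Eu-cAMP/anti-cAMP TR-FRET, emission 671 nm; Times: 30-min compound, 1-h challenge, 1-h detection, room temperature.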
m5-HT2A agonist – mouse HTR2A agonism via beta-arrestin recruitment. P35363. CHO-K1 mHTR2A beta-arrestin complementation, luminescence; percent of 30 µM serotonin response. activation, % at 7.6 µM. 360,000 tested, 0.66% active. AID 624169;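 active means activation above a run cutoff, the mean activation of all tested compounds plus 3 SD, cut at about 14% in these data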;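 further: 0% = plate median of compound wells and 100% = 30 µM serotonin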
MC4R ag barr – activates human MC4R beta-arrestin recruitment; activation, % at 8.9 µM; 360,000 tested, 0.98% active; U2OS MC4R beta-arrestin complementation, luminescence; percent of melanotan II response, DMSO zero; P32245;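 active means activation above a per-plate cutoff, the mean activation of sample wells on that plate plus 3 SD, cut at about 8% in these data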
TAAR1 nonsel count – nonselective antagonist in TAAR1 antagonist counter-screen. counterscreen cell line, calcium fluorescence, antagonist mode. 2,400 tested, 77% active. AID 651780. inhibition, % at 3 µM. shares compounds with TAAR1 antag; in the data active means inhibition above about 22%;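 further: CHO-Ga16 host cells stimulated with ATP at an EC80 level; 0% = agonist EC80 plus vehicle and 100% = vehicle without agonist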
TAAR1 antag conf – confirmation of human TAAR1 antagonists; shares compounds with TAAR1 antag; TAAR1-expressing cells, fluorescence antagonist read-out; inhibition, % at 3 µM; 2,400 tested, 40% active; in the data active means inhibition above about 49%;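 further: CHO-Ga16 host cells challenged with agonist PEA near its EC80; 0% = agonist at EC80 plus vehicle and 100% = vehicle with no agonist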
Ga16 ag counter – counter-screen for TAAR1 antagonists: nonselective Ga16 agonists; shares compounds with TAAR1 antag; Ga16-expressing cells, calcium fluorescence, agonist counterscreen; activation, % at 3 µM; 2,400 tested, 18% active; in the data active means activation above about 12%;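 further: 0% = vehicle wells and 100% = saturating stimulus response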
TAAR1 ag count – activates human TAAR1 in antagonist counter-screen | shares compounds with TAAR1 antag | 2,400 tested, 2% active | AID 651955 | activation, % at 3 µM | hTAAR1 cell line, fluorescence activation, agonist mode; in the data active means activation above about 37%;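 further: CHO cells stably expressing TAAR1 with calcium dye readout; 0% = DMSO vehicle and 100% = full agonist response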
Active calls of the source: *; · = no result given.

SMILES	TAAR1 antag	B2AR ag	TAAR1 ag	MC4R antagonist	m5-HT2A agonist	MC4R ag barr	TAAR1 nonsel count	TAAR1 antag conf	Ga16 ag counter	TAAR1 ag count
Cc1ccc(-c2ccc(/C=N/N3C(=O)C4C5C=CC(C6CC56)C4C3=O)o2)c([N+](=O)[O-])c1 (configuration not stated)	58*	0	10	1	-2	-2	33*	43	10	7
Cc1ccccc1NC(=O)Cc1nc(CSc2nnc(-c3ccc4c(c3)OCO4)o2)cs1	55*	4	15	13	-8	-1	25*	37	8	5
COCCN1Cc2cc(C(=O)OC)c3c(c2C1=O)c1cc(F)ccc1n3C(=O)c1ccccc1	74*	·	13	·	·	·	32*	49*	8	7
CO[C@@H]1CN(C)C(=O)c2cc(NC(=O)Nc3ccc4c(c3)OCO4)ccc2OC[C@@H](C)N(C)C[C@H]1C	8	·	1	·	9	·	·	·	·	·
CCc1cc2c(nc1CC)CCCN2S(=O)(=O)c1ccc(C)cc1	4	·	5	·	·	·	·	·	·	·
O=C(CCC(=O)Nc1ccc(F)cc1)N/N=C/c1ccc(Br)cc1	53*	-8	37	6	7	1	9	34	-1	19
CC(C)N1CC2(CC(c3ccccc3C(F)(F)F)=NO2)CN1C(=O)c1ccco1 (configuration not stated)	-1	·	1	4	-3	1	·	·	·	·
O=C(Nc1ccccc1)N1CCC(O)(c2cccc(C(F)(F)F)c2)CC1	-7	-2	3	-1	4	2	·	·	·	·
CCOC(=O)c1c(CSC(=N)N)n(C)c2cc(Br)c(OC(C)=O)cc12	-23	4	7	1	-9	-3	·	·	·	·
OC[C@@H]1CN(Cc2cccc(C(F)(F)F)c2)C[C@H](n2cnc3c(NCc4ccco4)ncnc32)O1	74*	·	17	-2	3	-1	23*	39	11	11
CCC(=O)N1CCN(c2ccc(-n3c(=O)ccc4cnc5ccc(-c6cnc7ccccc7c6)cc5c43)cc2C(F)(F)F)CC1	50*	·	7	·	·	·	21	34	7	7
COC(=O)c1cc2c(c3c4cc(F)ccc4n(C(=O)c4ccccc4)c13)C(=O)N(Cc1ccco1)C2	68*	·	15	·	·	·	26*	44	10	8
Cc1ccc(O)c(C=Nc2cc(C)ccc2O)c1	·	13	·	2	-1	-2	·	·	·	·
COc1ccc(NC(=O)c2sc3ncnc(N4CCN(c5ccccn5)CC4)c3c2C)cc1Cl	80*	22	12	4	-2	3	48*	55*	13*	13
Cc1c(NC(=O)c2cc(-c3ccc(F)cc3)on2)c(=O)n(-c2ccccc2)n1C	-7	-6	6	1	-1	-2	·	·	·	·
O=[N+]([O-])c1ccc(CN2CCN(c3ncccn3)CC2)cc1	2	2	0	9	12	1	·	·	·	·
CCCCN1C(=O)C(=O)N(CC(=O)c2cc(C)n(-c3cc(C)on3)c2C)C1=O	17	-12	7	-4	-6	-4	·	·	·	·
NC(=O)C1CCN(C(=O)c2ccc3c(=O)n(Cc4ccco4)c(SCc4ccc([N+](=O)[O-])cc4)nc3c2)CC1	49*	13	3	4	1	-1	31*	41	5	7
CN1CCN(C(=O)C2CC(=O)N(c3ccc(Cl)cc3)C2)CC1 (configuration not stated)	-9	-5	7	11	-16	-1	·	·	·	·
O=C(c1ccc(S(=O)(=O)Cc2ccccc2Cl)c([N+](=O)[O-])c1)N1CCN(c2ccccn2)CC1	69*	4	17	8	0	-4	38*	53*	15*	14
Cc1ccc2nc(NC(=O)C3CCN(S(=O)(=O)c4cccc5nsnc45)CC3)sc2c1	65*	24	16	16	-1	0	33*	45	10	7
CCC/C=C/c1ccc(CN2C(CC(C)C)C(=O)N(Cc3cn(Cc4ccco4)nn3)CCS2(=O)=O)cc1 (configuration not stated)	-4	·	2	4	0	-1	·	·	·	·
Cc1cc(C)c(C)c(S(=O)(=O)N2CCC(C(=O)N(C)Cc3nc4ccccc4c(=O)[nH]3)CC2)c1C	59*	10	34	3	7	0	28*	43	8	12
Cc1ccc(OCC(=O)NNC(=O)C2CCN(c3ncnc4sc(C)c(C)c34)CC2)cc1	50*	-4	8	2	6	-1	26*	27	11	22
COC(=O)c1ccc(OCC(=O)Nc2ccccc2C(=O)NC2CC2)cc1	62*	-1	18	26	1	2	30*	48	10	8
SMILES	TAAR1 antag	B2AR ag	TAAR1 ag	MC4R antagonist	m5-HT2A agonist	MC4R ag barr	TAAR1 nonsel count	TAAR1 antag conf	Ga16 ag counter	TAAR1 ag count
O=C(Nc1cccc(S(=O)(=O)NC2=NCCCCC2)c1)c1cc(-c2ccc(Cl)cc2)nc2ccccc12	33	-3	4	-2	2	0	·	·	·	·
COc1cc(OC)cc(-c2noc([C@H]3C[C@H](O)[C@@H](CO)O3)n2)c1	-24	·	4	2	7	0	·	·	·	·
CCCCOc1cccc2c(=O)n(CC(=O)Nc3ccc4c(c3)OCCO4)ccc12	71*	·	21	1	1	6	43*	88*	13*	28
O=S(=O)(c1cccc(F)c1)N1CCN(c2nc(-c3cccnc3)nc3ccccc23)CC1	61*	27	21	21	1	-1	24*	54*	8	11
CC(=O)c1c(C)[nH]c(C(=O)COC(=O)c2cc(S(=O)(=O)N(C)c3ccccc3)ccc2Cl)c1C	12	23	-1	-2	5	2	·	·	·	·
CC(=O)OCCCNc1cc(SCc2ccco2)c2nonc2c1[N+](=O)[O-]	7	37	-1	-14	-5	-2	·	·	·	·
